# XBP1 UPR activ = activators of adaptive XBP1 UPR arm, primary screen, cell-based, CHO-XBP1 luciferase reporter, luminescence, uHTS | activation, % at 20 µM | IRE1-XBP1 UPR activation; percent of tunicamycin response, DMSO as zero | hit rate 0.33% among 330,000;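 active = versus positive control, 20 µM dose yields 30% or more activation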;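 also: 100% = tunicamycin at 10 µg/mL and 0% = DMSO only wells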
#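 Material: CHO cell line with stable XBP1 luciferase reporter; buffer or medium: F12 medium containing 10% fetal bovine serum; compound: single point, 20 µM final compound, 1% DMSO; incubation: 6 h treatment, 37 °C; measured by: glow luminescence from Steady-Glo reagent; evaluation: activation, % of tunicamycin; control set: tunicamycin high, DMSO low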
# iPSC survival up = enhancers of single-cell hiPSC survival, primary screen, ATPlite luminescence | 100% = ROCK inhibitor wells, 0% = DMSO | survival enhancement, % at 20 µM | hit rate 0.044% among 360,000 | AID 602274, 2012; in the data active = survival enhancement above about 18%;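 also: cells exposed to compounds for 16 hours before the ATP read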
# H9c2 protect = cardioprotection against H2O2-induced cell death, primary screen, uHTS, H9c2 cells, ATPLite luminescence; H9c2 cardiomyocytes, H2O2 injury protection, 2 h; protection from H2O2 cell death, % at 20 µM; hit rate 0.63% among 360,000; AID 588492, 2011;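 active = compounds giving at least 50% protection of heart cells from peroxide-induced death in the single-dose screen, raw or plate-pattern-corrected value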;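 also: 0% = DMSO wells with peroxide and 100% = DMSO wells without peroxide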
# UPR CHOP act = activators of apoptotic CHOP UPR arm, primary screen, cell-based, CHO-CHOP luciferase reporter, luminescence, uHTS; UPR activation; percent of tunicamycin response over DMSO baseline; activation, % at 10 µM; hit rate 0.34% among 330,000;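 active = at 10 µM dose, activation of 40% or more, normalized to positive control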;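 also: 100% = tunicamycin at 10 µg/mL and 0% = DMSO alone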
#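 Evaluation: % reporter activation, DMSO baseline versus tunicamycin full activation; System: CHO-CHOP luciferase reporter cell line; Input: 500 cells/well; Incubation: 6 h compound treatment, 37 °C; Measured by: Steady-Glo luciferase luminescence; Dosing: one dose, 10 µM in 0.5% DMSO; Buffer or medium: F12 medium, 10% FBS; Benchmarks: positive tunicamycin 10 µg/mL, negative DMSO alone.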
# CHOP inh = inhibitors of CHOP promoter induction, primary screen, cell-based, unfolded protein response, luciferase reporter; hit rate 3.8% among 220,000; CHO-K1 CHOP-promoter luciferase, tunicamycin-induced, 15-18 h; AID 2732, 2010; inhibition, % at 10 µM;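 active = compounds that reduced the stress-induced luciferase reporter signal by more than about 70% of percent inhibition, limit read from the data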;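 also: 0% = tunicamycin plus vehicle and 100% = wells without tunicamycin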
# UPR CHOP confirm = activators of apoptotic CHOP UPR arm, confirmation, cell-based, CHO-CHOP luciferase reporter, single concentration | activation, % at 10 µM | hit rate 64% among 1,000 | AID 463112, 2010 | shares compounds with UPR CHOP act | CHO-CHOP cells, CHOP-luciferase reporter luminescence; percent of tunicamycin response, DMSO as zero; in the data active = activation above about 33%;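 also: 0% = DMSO wells and 100% = tunicamycin 10 µg/mL wells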
# Active calls of the source: *; nt = no result shown. Many of the other results were omitted from the sample, so hits are more common in it than they were.
SMILES,XBP1 UPR activ,iPSC survival up,H9c2 protect,UPR CHOP act,CHOP inh,UPR CHOP confirm
CSc1nnc(NC(=O)c2nc(S(=O)(=O)Cc3cccc(C)c3)ncc2Cl)s1,-5.7,0.0,-11.8,55.1*,nt,74.9*
Cc1ccc(S(=O)(=O)NCC(=O)N(CC(=O)NCC2CCCO2)Cc2ccccc2Cl)cc1 (stereo not given),-8.1,-0.5,8.1,1.9,nt,nt
O=C(N/N=C/c1c[nH]c2ccccc12)c1sc2ccccc2c1Cl,1.4,0.6,2.3,4.5,-4.9,nt
CC(C)C(Cl)=NOC(=O)Nc1ccc(S(N)(=O)=O)cc1,nt,-1.8,-20.9,nt,nt,nt
CCOC(=O)CSc1cccc2cccnc12,5.2,0.8,24.3,231.4*,2.1,202.2*
O=C(N/N=C/c1ccccn1)c1sc2ccccc2c1Cl,11.1,-0.5,41.6,178.5*,-38.3,104.4*
CCN1CCN(S(=O)(=O)c2cc(OCC(=O)NC3CCCCC3)c(C)cc2Cl)CC1,-1.1,-1.9,-0.1,-0.7,nt,nt
Cc1ccc(CS(=O)(=O)c2ncc(Cl)c(C(=O)Nc3ccc(OC(F)F)cc3)n2)cc1,-8.6,4.9,-16.8,165.6*,nt,34.5*
FC(F)(F)C1=Nc2cccc3cccc(c23)N1,-0.5,-0.5,-3.3,62.2*,nt,26.7
Cc1noc2ncnc(Sc3ccc(Cl)cc3)c12,-6.3,-0.3,-25.4,188.4*,-7.3,117.9*
CS(=O)(=O)Nc1ccc(F)cc1,nt,-0.8,nt,nt,nt,nt
CC(=O)Oc1ccc(OC(C)=O)c(SCCCCCN2CCOCC2)c1,-4.0,-1.7,-16.1,72.8*,-220.3,33.2*
CCC1(O)CC2CN(CCc3c([nH]c4ccccc34)[C@@](C(=O)OC)(c3cc4c(cc3OC)N(C)C3[C@]45CCN4CC=C[C@@](CC)([C@@H](OC(C)=O)[C@]3(O)C(=O)OC)[C@H]45)C2)C1 (stereo not given in full),nt,nt,nt,nt,-4.7,nt
CC[C@@]1(C(=O)OC)N[C@H](CN(C)C(=O)Nc2ccc(OC)cc2)[C@@H]2C(=O)N(C)C(=O)[C@@H]21,-2.5,-0.3,8.9,3.3,nt,nt
CC(=O)N(C1CC(C)C(C#N)(C#N)C1(C#N)C#N)N(C)C (stereo not given),-7.0,2.0,-10.9,71.7*,91.7*,-8.8
CCOc1ccc(N=Nc2ccc(O)c3ncccc23)cc1,2.6,-0.8,27.1,14.7,nt,nt
C[C@H](O)CNC(=O)c1[nH]cnc1C(=O)N[C@@H](C)c1ccccc1,nt,-1.0,14.7,nt,nt,nt
Cc1ccc(NC(=O)C2(C)CCCN(C(C)C)C2)cc1C (stereo not given),nt,4.3,0.8,nt,nt,nt
O=[N+]([O-])c1ccc(Sc2nnnn2-c2ccccc2)nc1,-0.8,nt,nt,126.0*,-265.5,101.5*
CCOC(=O)c1nc(C)nc(Sc2n[nH]c(-c3ccccc3)n2)c1C,-0.7,-0.4,7.2,-1.3,3.8,nt
CC(C)Cc1nc2oc3c(N4CCN(CCO)CC4)ncnc3c2c2c1CCCC2,5.7,7.2,44.0,44.3*,56.8,-0.9
Cc1cccc(CSc2cccc3cccnc23)c1,5.1,-0.1,-4.0,406.9*,0.1,253.7*
CNC(=O)C[C@H]1C(=O)N(CCc2ccccc2)C[C@@H]1Cc1ccccc1,nt,-0.6,-1.4,nt,nt,nt
CCN(CC)Cc1c(O)ccc2c1O/C(=C\C=C\c1ccccc1)C2=O,-0.6,2.0,7.2,69.3*,-0.2,1.5
ClC1=C(Cl)C(Cl)=C(Cl)C1=C/C=C/c1ccccc1,29.6,3.8,-10.1,55.4*,94.6*,29.4
SMILES,XBP1 UPR activ,iPSC survival up,H9c2 protect,UPR CHOP act,CHOP inh,UPR CHOP confirm
CCC(C)Nc1nc(-c2ccccn2)nc2ccccc12 (stereo not given),11.1,-0.3,-1.4,46.5*,nt,21.3
CN(Cc1ccccc1)C(=O)c1[nH]cnc1C(=O)Nc1ccc(Br)cc1F,nt,3.3,-8.2,nt,nt,nt
C=CCc1ccccc1OCC(O)CN1CCN(C(=O)OCC)CC1 (stereo not given),-0.9,-2.3,-2.8,-0.3,56.5,nt
CCCc1ccc2oc(C(=O)N3CCNC(=O)C3CC(=O)OC)c(C)c2c1 (stereo not given),-1.1,3.2,-7.3,2.4,nt,nt
CC(C)CN(C(=O)CN(C)CC(=O)Nc1ccccc1C#N)c1c(N)n(CC(C)C)c(=O)[nH]c1=O,-0.2,5.3,-1.3,0.2,nt,nt
COc1ccc(CCN2CCC(Nc3nc4ccccc4n3Cc3ccc(F)cc3)CC2)cc1,3.9,-3.4,-15.4,56.0*,nt,43.9*
Cc1nc(NCc2ccco2)c2c(C)c(C)sc2n1,-2.1,-2.4,-16.0,40.6*,-38.2,14.5
CCCCCCCCCn1c2c(c(=N)c3c1CCC3)CCC2,23.4,-1.2,-20.2,57.3*,nt,42.6*
Oc1ccc(/C=N/Nc2ccnc3cc(Cl)ccc23)cc1O,20.0,-0.4,23.2,192.7*,43.3,150.7*
O=c1[nH][nH]c2c1[C@H](c1ccc(F)cc1)O[C@H](CCc1ccccc1)C2,nt,0.2,nt,nt,nt,nt
COc1ccc(-c2ccc(C(=O)NC3CCCCC3)c3occc23)c(C)c1,nt,-1.8,-13.0,nt,nt,nt
COc1ccc(NC(=O)NCCCN2CCN(c3ccccc3F)CC2)cc1,-0.6,-0.5,-1.9,-0.6,0.5,nt
COC(=O)c1cc(=O)n(CCc2ccc(OC)c(OC)c2)c(=Nc2ccc(F)c(Cl)c2)s1,12.8,-2.9,-14.6,40.9*,-22.4,63.0*
O=C(N/N=C/c1ccccn1)c1cc(-c2ccc(Cl)cc2)nc2ccccc12,-1.8,-2.0,46.4,264.3*,83.1*,290.3*
COc1ccc(C(=O)Nc2ccccc2C(=O)N/N=C/c2ccccn2)cc1OC,9.0,-0.6,-16.5,101.2*,51.5,100.0*
CC(C)CNc1ncnc2c1ncn2[C@H]1CN(Cc2cccs2)C[C@@H](CO)O1,nt,2.0,0.3,nt,nt,nt
c1ccc(CNc2nc(-c3ccccn3)nc3ccccc23)cc1,13.2,-0.1,18.2,40.2*,nt,15.3
CCc1nc2c(OCc3ccc(Cl)cc3)cccn2c1N(C)C(=O)c1ccncc1,nt,-2.4,3.3,nt,nt,nt
COC(=O)c1ccc(C(=O)OC)c(NC(=O)CSc2cccc[n+]2[O-])c1,19.0,22.0*,5.7,86.8*,-63.8,122.0*
Cc1ccc(CS(=O)(=O)c2ncc(Cl)c(C(=O)Nc3nnc(C(C)C)s3)n2)cc1,-6.7,-0.2,-15.2,91.5*,nt,38.1*
O=C(CCl)Nc1cccc(S(=O)(=O)NC2=NCCCCC2)c1,19.6,0.3,-8.5,166.8*,nt,81.3*
COC(=O)c1sccc1NC(=O)c1cc(-c2ccc(C)cc2)nc2ccccc12,0.3,-2.9,-3.0,0.8,-24.4,nt
COc1ccc(C(c2c(C)[nH]n(C(N)=S)c2=O)C(C#N)C#N)cc1 (stereo not given),1.7,-0.5,31.1,61.8*,-59.0,55.6*
NC1=NC(=O)/C(=C/c2ccccc2OS(=O)(=O)c2ccccc2)S1,-0.5,0.7,19.9,2.0,40.8,nt
COc1ccc2c(C(=O)CCl)c[nH]c2c1,-5.2,0.4,-5.6,237.9*,-149.1,205.3*

# Screens: PubChem, several laboratories
